What was measured:
Assay type in all cases: functional
MCF7 [1] = test: Estrogenic activity in human MCF7 cells assessed as drug level causing stimulation of cell proliferation equivalent to 10 pM estradiol after 96 hrs by alamar blue assay
Method in brief: (§1)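 Cells seeded at 10^4 per well in phenol red-free RPMI with 5% DCC-treated FBS. Compounds added in DMSO (vehicle control 1% DMSO) for 96 h at 37 °C, 5% CO2, with serial estradiol dilutions run alongside. Alamar Blue for 3 h, fluorescence ex 530/em 590 nm. Estradiol-equivalent concentration fitted by linear regression from at least five concentrations in quadruplicate.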

T47D [2] = test: Estrogenic activity in human T47D cells assessed as drug level causing stimulation of cell proliferation equivalent to 100 pM estradiol after 96 hrs by alamar blue assay; method in brief: as §1
MCF7 [3] = test: Estrogenic activity in luciferase transfected human MCF7 cells assessed as drug level causing stimulation of cell proliferation equivalent to 100 pM estradiol by luciferase reporter gene assay
Method in brief: (§2)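 Reporter assay in MCF-7 or T47D cells transiently transfected with luciferase. Compounds tested from 0.01 to 10 µM. Luciferase induction is expressed as the compound concentration equivalent to the 10 or 100 pM estradiol response. Values come from linear regression over at least five concentrations in quadruplicate.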

T47D [4] = test: Estrogenic activity in human T47D cells assessed as drug level causing stimulation of cell proliferation equivalent to 10 pM estradiol after 96 hrs by alamar blue assay; method in brief: as §1
T47D [5] = test: Estrogenic activity in luciferase transfected human T47D cells assessed as drug level causing stimulation of cell proliferation equivalent to 10 pM estradiol by luciferase reporter gene assay; method in brief: as §2
T47D [6] = test: Estrogenic activity in luciferase transfected human T47D cells assessed as drug level causing stimulation of cell proliferation equivalent to 100 pM estradiol by luciferase reporter gene assay; method in brief: as §2
MCF7 [7] = test: Estrogenic activity in human MCF7 cells assessed as drug level causing stimulation of cell proliferation equivalent to 100 pM estradiol after 96 hrs by alamar blue assay; method in brief: as §1
MCF7 [8] = test: Estrogenic activity in luciferase transfected human MCF7 cells assessed as drug level causing stimulation of cell proliferation equivalent to 10 pM estradiol by luciferase reporter gene assay; method in brief: as §2

Structure (SMILES) | Activity (MCF7 [1]) | Activity (T47D [2]) | Activity (MCF7 [3]) | Activity (T47D [4]) | Activity (T47D [5]) | Activity (T47D [6]) | Activity (MCF7 [7]) | Activity (MCF7 [8])
COc1ccc(-c2coc3cc(O)ccc3c2=O)c(OC)c1 [2'-METHOXYFORMONETIN] | 0.3 µM | 1.7 µM | >100 µM | 0.01 µM | 1.8 µM | 6.2 µM | 5.2 µM | >100 µM
COc1ccc(-c2coc3cc(O)cc(O)c3c2=O)cc1 [BIOCHANIN] | 0.3 µM | 0.5 µM | >100 µM | 0.3 µM | 0.01 µM | 0.01 µM | 3.8 µM | >100 µM
COC1=CC(=O)C(c2coc3cc(O)ccc3c2=O)=CC1=O [BOWDICHIONE] | 0.01 µM | >100 µM | 0.9 µM | >100 µM | >100 µM | >100 µM | 1.4 µM | 0.7 µM
COc1ccc(-c2coc3cc(O)ccc3c2=O)cc1O [CALYCOSIN] | >100 µM | >100 µM | 4.7 µM | 4.1 µM | 8.8 µM | >100 µM | >100 µM | 0.6 µM
COc1cc([C@H]2Oc3cc(O)ccc3C(=O)[C@@H]2O)ccc1O [ERYCIBENIN D] | >100 µM | >100 µM | >100 µM | 5.7 µM | 0.3 µM | >100 µM | >100 µM | >100 µM
COc1ccc(-c2coc3cc(O)ccc3c2=O)cc1 [FORMONONETIN] | >100 µM | >100 µM | 0.01 µM | 0.03 µM | 0.01 µM | 0.01 µM | >100 µM | 0.01 µM
O=c1c(-c2ccc(O)cc2)coc2cc(O)cc(O)c12 [GENISTEIN] | 0.01 µM | 0.08 µM | 0.01 µM | 0.01 µM | 0.01 µM | 0.6 µM | 0.11 µM | 0.01 µM
COc1c(C/C=C/c2ccccc2)ccc(O)c1O [HYDROXYOBUSTYRENE] | >100 µM | >100 µM | >100 µM | 5.1 µM | >100 µM | >100 µM | >100 µM | >100 µM
COc1ccc([C@@]2(O)COc3cc(O)ccc3C2=O)c(O)c1O [ISODARPARVINOL B] | >100 µM | >100 µM | 3.4 µM | >100 µM | >100 µM | >100 µM | >100 µM | 1.2 µM
O=C(/C=C/c1ccc(O)cc1)c1ccc(O)cc1O [ISOLIQUIRITIGENIN] | 1.1 µM | >100 µM | >100 µM | 1 µM | >100 µM | >100 µM | 4 µM | 0.01 µM
COc1cc(O)c(-c2coc3cc(O)ccc3c2=O)cc1O [KHRINONE A] | >100 µM | >100 µM | >100 µM | >100 µM | 5.6 µM | 8.4 µM | >100 µM | >100 µM
COc1cc(O)c(-c2coc3cc(O)cc(O)c3c2=O)cc1O [KHRINONE B] | >100 µM | >100 µM | >100 µM | >100 µM | >100 µM | >100 µM | >100 µM | >100 µM
COc1ccc(-c2coc3cc(O)cc(O)c3c2=O)c(OC)c1O [KHRINONE C] | 4.5 µM | 8.6 µM | >100 µM | 0.2 µM | 0.2 µM | 2 µM | 93.3 µM | >100 µM
COc1cc2c(cc1-c1coc3cc(O)cc(O)c3c1=O)OCO2 [KHRINONE D] | 1.8 µM | >100 µM | 0.6 µM | 0.01 µM | 5.3 µM | >100 µM | 4.2 µM | 0.01 µM

Reference: ChEMBL document CHEMBL1153749, “Flavonoids from the heartwood of the Thai medicinal plant Dalbergia parviflora and their effects on estrogenic-responsive human breast cancer cells” (2009)
